Experimental data gathered from unrelated publications.
Lines come from different studies, so protocols differ.
GIPR: Gastric inhibitory polypeptide receptor (GIPR, Homo sapiens, UniProt P48546)
SLC22A11: Solute carrier family 22 member 11 (SLC22A11, Homo sapiens, UniProt Q9NSA0)

| Structure (SMILES) | target | effect on | mode | method | concentration | measurement | result |
| --- | --- | --- | --- | --- | --- | --- | --- |
| [2H]c1c([2H])c([C@]2([2H])CCCN2C(=O)C(C)(C)Oc2ccc3cn[nH]c3c2)c([2H])c([2H])c1C([2H])([2H])[2H] | Receptor tyrosine-protein kinase erbB-2 (ERBB2, Homo sapiens, UniProt P04626) | binding | – | competition with immobilised ligand | 1 µM | remaining binding | 83% |
| CC[C@H](C)[C@H](NC(=O)[C@H](CO)NC(=O)[C@H](Cc1ccc(O)cc1)NC(=O)[C@H](CC(=O)O)NC(=O)[C@H](CO)NC(=O)[C@@H](NC(=O)[C@H](Cc1ccccc1)NC(=O)[C@@H](NC(=O)CNC(=O)[C@H](CCC(=O)O)NC(=O)CCNC(=O)C1(c2ccc(Cl)cc2)CCOCC1)[C@@H](C)O)[C@@H](C)CC)C(=O)N[C@@H](C)C(=O)N[C@@H](CCSC)C(=O)N[C@@H](CC(=O)O)C(=O)N[C@@H](CCCCN)C(=O)N[C@H](C(=O)N[C@@H](Cc1c[nH]cn1)C(=O)N[C@@H](CCC(N)=O)C(=O)N[C@@H](CCC(N)=O)C(=O)N[C@@H](CC(=O)O)C(=O)N[C@@H](Cc1ccccc1)C(=O)N[C@H](C(=O)N[C@@H](CC(N)=O)C(=O)N[C@@H](Cc1c[nH]c2ccccc12)C(=O)N[C@@H](CC(C)C)C(=O)N[C@@H](CC(C)C)C(=O)N[C@@H](C)C(=O)N[C@@H](CCC(N)=O)C(=O)NCC(=O)N1CCC[C@H]1C(=O)N[C@@H](CO)C(=O)N[C@@H](CO)C(=O)NCC(=O)N[C@@H](C)C(=O)N1CCC[C@H]1C(=O)N1CCC[C@H]1C(=O)N1CCC[C@H]1C(=O)N[C@@H](CO)C(=O)N[C@@H](CCCCN)C(N)=O)C(C)C)[C@@H](C)CC | GIPR | β-arrestin recruitment | agonist | – | – | Emax | 14% |
| CC(C)CC(=O)OC[C@H]1O[C@@](C#N)(c2ccc3c(N)ncnn23)[C@H](O)[C@@H]1O | Alpha-2A adrenergic receptor (ADRA2A, Homo sapiens, UniProt P08913) | cell-free assay | – | – | 20 µM | inhibition | 6% |
| c1cncc([C@@H]2CCCN2)c1 | 5-hydroxytryptamine receptor 3A (HTR3A, Homo sapiens, UniProt P46098) | ligand displacement | – | radioligand | 50 µM | inhibition | -3.09% |
| Cn1c(=O)c2[nH]cnc2n(C)c1=O | SLC22A11 | transporter uptake | inhibitor | – | 25 µM | inhibition | 81.6% |
| CN1CCC[C@H]1c1cccnc1 | Delta-type opioid receptor (OPRD1, Homo sapiens, UniProt P41143) | ligand displacement | – | – | 50 µM | inhibition | -7.8% |
| CC[C@H](C)[C@H](NC(=O)[C@H](CO)NC(=O)[C@H](Cc1ccc(O)cc1)NC(=O)[C@H](CC(=O)O)NC(=O)[C@H](CO)NC(=O)[C@@H](NC(=O)[C@H](Cc1ccccc1)NC(=O)[C@@H](NC(=O)CNC(=O)[C@H](CCC(=O)O)NC(=O)[C@@H](C)NC(=O)[C@@H](N)Cc1ccc(O)cc1)[C@@H](C)O)[C@@H](C)CC)C(=O)N[C@@H](C)C(=O)N[C@@H](CCSC)C(=O)N[C@@H](CC(=O)O)C(=O)N[C@@H](CCCCN)C(=O)N[C@H](C(=O)N[C@@H](Cc1c[nH]cn1)C(=O)N[C@@H](CCC(N)=O)C(=O)N[C@@H](CCC(N)=O)C(=O)N[C@@H](CC(=O)O)C(=O)N[C@@H](Cc1ccccc1)C(=O)N[C@H](C(=O)N[C@@H](CC(N)=O)C(=O)N[C@@H](Cc1c[nH]c2ccccc12)C(=O)N[C@@H](CC(C)C)C(=O)N[C@@H](CC(C)C)C(=O)N[C@@H](C)C(=O)N[C@@H](CCC(N)=O)C(=O)NCC(=O)N1CCC[C@H]1C(=O)N[C@@H](CO)C(=O)N[C@@H](CO)C(=O)NCC(=O)N[C@@H](C)C(=O)N1CCC[C@H]1C(=O)N1CCC[C@H]1C(=O)N1CCC[C@H]1C(=O)N[C@@H](CO)C(=O)N[C@@H](CCCCN)C(N)=O)C(C)C)[C@@H](C)CC | GIPR | β-arrestin recruitment | agonist | – | – | Emax | 103% |
| CCCCCCCCCc1ccc(OCCOCCOCCOCCOCCOCCOCCOCCOCCO)cc1 | SLC22A11 | transporter uptake | inhibitor | – | 25 µM | inhibition | 79.9% |
